A selection: hits, their analogues and other compounds. The true share with any hit is near 1.8%.
M5 PAM – human M5 muscarinic receptor positive allosteric modulators, primary screen, CHO-K1 cells, Fluo-8 calcium fluorescence; CHO-K1 hM5, ACh EC20 PAM; 0% = ACh EC20, 100% = ACh EC100; AID 624038, 2012; 360,000 tested, 0.3% active; activation, % at 3 µM; Muscarinic acetylcholine receptor M5 (Homo sapiens), P08912;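 active = activation above the run cutoff, the mean activation of all test compounds plus 3 SD, cut at about 18% in these data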
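Test system: CHO-K1 hM5 cells / Doses: single-point, 3 µM nominal / Times: Post-acetylcholine fluorescence recording 140 s / Technique: Fluo-8 calcium fluorescence / Measure: Max/basal fluorescence ratio as % of EC20–EC100 ACh window / Benchmarks: low control EC20 acetylcholine (0%), high control EC100 acetylcholine (100%) / Replicates: one well per compound, no replicates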
CHRM4 antagonist – human M4 muscarinic receptor antagonists, primary screen, CHO cells, Fluo-8 calcium fluorescence. CHO-hM4 cells, ACh EC80. Muscarinic acetylcholine receptor M4 (Homo sapiens), P08173. inhibition, % at 3 µM. AID 624125, 2012. 360,000 tested, 0.73% active;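 active = inhibition above its plate's cutoff, the mean inhibition of sample wells plus 3 SD, cut at about 27% in these data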;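 also: 0% = acetylcholine EC80 with DMSO and 100% = DMSO without agonist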
Target sequence (P08173 whole entry, looked up): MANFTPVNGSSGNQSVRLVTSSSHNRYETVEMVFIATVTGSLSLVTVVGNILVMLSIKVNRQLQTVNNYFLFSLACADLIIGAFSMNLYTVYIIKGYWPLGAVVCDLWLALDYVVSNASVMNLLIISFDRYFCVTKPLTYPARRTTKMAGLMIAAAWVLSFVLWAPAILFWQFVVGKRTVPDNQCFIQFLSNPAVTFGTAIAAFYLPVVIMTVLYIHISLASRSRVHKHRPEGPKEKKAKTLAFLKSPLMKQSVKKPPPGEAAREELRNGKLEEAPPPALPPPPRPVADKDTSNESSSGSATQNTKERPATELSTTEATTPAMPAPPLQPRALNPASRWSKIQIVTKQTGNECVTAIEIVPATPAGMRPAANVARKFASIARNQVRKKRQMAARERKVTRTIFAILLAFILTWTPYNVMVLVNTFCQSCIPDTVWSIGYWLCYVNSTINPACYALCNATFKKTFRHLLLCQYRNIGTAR
CHRM5 antagonist – human M5 muscarinic receptor antagonists, primary screen, CHO cells, Fluo-8 calcium fluorescence; 360,000 tested, 0.59% active; AID 624040, 2012; inhibition, % at 3 µM; Muscarinic acetylcholine receptor M5 (Homo sapiens), P08912; CHO-hM5 cells, ACh EC80;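 active = inhibition above a per-plate cutoff, the mean of that plate's test compounds plus 3 SD, cut at about 27% in these data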;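 also: 0% = acetylcholine EC80 with DMSO and 100% = DMSO without agonist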
CHRM4 agonist – human M4 muscarinic receptor agonists, primary screen, CHO-K1 cells, Fluo-8 calcium fluorescence; CHO-K1 hM4/Gqi5; vehicle 0%, full acetylcholine response 100%; activation, % at 3 µM; 360,000 tested, 0.14% active; Muscarinic acetylcholine receptor M4 (Homo sapiens), P08173;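 active = activation above the run mean over all test wells plus 3 SD, cut at about 32% in these data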;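 also: peak over basal fluorescence ratio per well then scaled between controls; 0% = DMSO wells and 100% = acetylcholine at EC100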
M5 ag – human M5 muscarinic receptor agonists, primary screen, CHO-K1 cells, Fluo-8 calcium fluorescence; activation, % at 3 µM; Muscarinic acetylcholine receptor M5 (Homo sapiens), P08912; CHO-K1 hM5 cells; 0% DMSO wells, 100% maximal acetylcholine response; 360,000 tested, 0.19% active;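 active = activation above the run's mean over test compounds plus 3 SD, cut at about 23% in these data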;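 also: signal is peak over basal fluorescence ratio across the kinetic read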
CHRM4 PAM – human M4 muscarinic receptor positive allosteric modulators, primary screen, CHO-K1 cells, Fluo-8 calcium fluorescence; Muscarinic acetylcholine receptor M4 (Homo sapiens), P08173; CHO-K1 hM4/Gqi5, ACh EC20; 0% = ACh EC20, 100% = maximal ACh; activation, % at 3 µM; 360,000 tested, 0.4% active; AID 624126, 2012;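 active = activation above its plate's cutoff, the mean activation of sample wells plus 3 SD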
An asterisk follows results filed as active.

SMILES	M5 PAM	CHRM4 antagonist	CHRM5 antagonist	CHRM4 agonist	M5 ag	CHRM4 PAM
CCCCC(CC)C(=O)NCCCN1CCN(CCCNC(=O)C(CC)CCCC)CC1 (stereo not given)	-1	34*	-4	-1	-8	-9
COc1ccc(CC2S/C(=N/N=C/c3ccccc3O)NC2=O)cc1 (stereo not given)	3	1	9	0	0	7
CN1CCN(C(c2ccccc2)c2ccc(Cl)cc2)CC1 (stereo not given)	-19	24	21	5	0	-17
CC(Sc1cnccn1)C(=O)O (stereo not given)	-15	7	32*	22	-2	-9
CC(=O)c1sc2nc(-c3ccc(C)cc3)c3c(c2c1N)CCCC3	-2	-3	4	-1	-2	-12
CC(C)(C)n1nnnc1C(c1cc2ccccc2o1)N(CCC#N)Cc1ccccc1 (stereo not given)	-5	-4	7	-2	0	-4
CCOC(=O)C(=O)c1cn(C2OCC(OC(C)=O)C(OC(C)=O)C2OC(C)=O)c2ccccc12 (stereo not given)	4	-4	-6	2	-1	22*
CN(c1ccccc1)S(=O)(=O)c1cccc(NC(=O)c2ccc(Cl)c([N+](=O)[O-])c2)c1	-38	33*	34*	23	3	-16
OC(c1ccc(F)c(F)c1)c1nc(-c2ccc(Cl)cc2)cs1 (stereo not given)	3	-4	-5	2	3	9
Cc1cc(C)n(/N=C/c2ccccc2O)c(=O)c1	25*	9	-19	1	3	10
Cn1c(SCC(=O)c2cc(Cl)c(Cl)s2)nnc1-c1ccco1	19*	2	-11	1	6	-8
CS(=O)(=O)c1cc(N2CCOCC2)ccc1CNC[C@H]1O[C@@H](n2cnc3c(=O)[nH]c(N)nc32)[C@H](O)[C@@H]1O	6	3	8	1	4	-1
O=C(c1ccc(OC2CCN(Cc3ccccn3)CC2)cc1)N1CCCC(O)C1 (stereo not given)	24*	-18	-11	2	-10	19
C[C@@H](c1ccccc1)N1C[C@@H](COCc2ccccc2)Oc2cc(N3CC[C@@H](N(C)C)C3)ccc2S1(=O)=O	4	5	-1	5	1	-3
CC(C)C(NC(=O)c1ccccc1)c1nnc(SCC(=O)NC2CCCC2)n1C (stereo not given)	1	7	1	2	-1	-5
O=C(COc1ccc(Cl)cc1)NCCNC(=O)c1ccccn1	2	5	13	2	0	-2
Cc1nc(CN2CCN(Cc3nc(C(c4ccccc4)c4ccccc4)no3)CC2)cs1	-15	26	34*	1	-10	-19
CCCCNc1c(-c2ccc(SC(C)CC)c(OC)c2)nc2ccc(Cl)cn12 (stereo not given)	-21	35*	12	2	-5	-12
CCc1ccc(NC(=O)C(CC)c2ccccc2)cc1 (stereo not given)	-2	4	2	24	24*	-1
Cc1ccc(/C=C/C(=O)Nc2ccc(S(=O)(=O)Nc3ncccn3)cc2)cc1	26*	-6	-14	2	6	6
CCCc1ccc(C(O)c2ncc(-c3ccc(OC)cc3)[nH]2)cc1 (stereo not given)	4	6	-2	2	0	-3
Cc1ccsc1C(=O)OCC(=O)NC1CCCCC1C (stereo not given)	4	3	-4	0	2	1
O=C1/C(=C\c2ccccc2)CN(C(=O)CCN2CCCCC2)C/C1=C/c1ccccc1	-3	20	8	4	-10	-10
CC1CCC(NC(=O)c2cc(S(=O)(=O)N(C)C)ccc2N2CCCC2)CC1 (stereo not given)	2	4	4	1	-2	14
CC(C)C(=O)N1CCC1(C)C(=O)Nc1ccc2[nH]ccc2c1 (stereo not given)	-8	4	8	1	1	-1
SMILES	M5 PAM	CHRM4 antagonist	CHRM5 antagonist	CHRM4 agonist	M5 ag	CHRM4 PAM
O=C1C(SCCO)=C(SCCO)C(=O)c2ccccc21	-2	61*	38*	13	17	-12
COc1ccc(S(=O)(=O)Nc2cccc(/C=C/C(=O)O)c2)cc1	0	1	3	-1	-1	12
COc1ccc(Oc2c(C)oc3c(CN(C)C)c(O)ccc3c2=O)cc1	-16	44*	2	1	-8	-17
CC(=O)Cn1ncc(N(C)Cc2ccccc2)c(Cl)c1=O	-2	1	3	0	1	6
CC1CCN(S(=O)(=O)c2ccc(NC(=O)c3ccncc3)cc2)CC1	-4	-2	-4	11	2	-11
COc1cc(/C=C2/SC(=S)N(c3c(C)n(C)n(-c4ccccc4)c3=O)C2=O)ccc1O	-16	8	18	9	29*	-6
N#C/C(=C\c1ccc(Sc2ccc(Cl)cc2)o1)c1nc2ccccc2[nH]1	-16	12	29*	12	3	-8
Nc1c(C(=O)N2CCOCC2)sc2nc3c(cc12)CCC3	0	35*	-5	2	0	15
CCOC(=O)[C@]12CCCC=C1N(Cc1ccco1)C(=O)[C@H](CC(=O)N1CCCC1)C2	3	-31	-3	1	3	20
CN(C)CCC#CC(O)(c1ccccc1)c1ccccc1	-19	32*	38*	1	-9	-15
Cc1ccccc1C(=O)Nc1ccc(-c2nc3ccc(C(=O)c4ccccc4)cc3[nH]2)cc1	-23	36*	24	11	-4	-20
Cc1ccc(-c2nc3ccc(Br)cn3c2Cc2cccc(Cl)c2)cc1	0	-4	0	1	2	-5
CCCOc1ccc(Br)cc1/C=N/NC(=O)c1cc(OC)c(OC)c(OC)c1	4	16	-4	3	-2	28*
O=C(NC1CC1)C1CC(=O)N(c2ccccc2)C1 (stereo not given)	-9	-2	30*	2	-4	7
Nc1nc(-c2ccc3c(c2)CCCC3)c(CC(=O)O)s1	-19	29*	7	1	-7	-15
CCOC(=O)CC(NS(=O)(=O)c1ccc2[nH]c(=O)sc2c1)c1ccc(C)cc1 (stereo not given)	-4	-1	3	0	2	-2
CCn1c(=O)c(=O)[nH]c2cc(C(=O)NC3CC3)ccc21	-1	4	3	2	2	20
CC1=CC(C)(C)N(C(=O)c2ccccc2)c2ccccc21	2	-11	-1	-4	0	7

From PubChem
